Series [1] concerns the target Epidermal growth factor receptor (Homo sapiens, UniProt P00533). Briefly: Inhibition of human recombinant HER1 expressed in Sf9 cells by liquid scintillation counting.
In series [2] the target is Receptor tyrosine-protein kinase erbB-2 (Homo sapiens, UniProt P04626). Briefly: Inhibition of human recombinant HER2 expressed in Sf9 cells by liquid scintillation counting.
Series [3] concerns BT-474. Briefly: Antiproliferative activity against human BT474 cells after 72 hrs by MTT assay. As to conditions: BT-474, 72 h. It is filed as functional, cell-based. In a few lines: (§1)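 Cell proliferation IC50 reported as the mean of three independent determinations. BT474 is a breast line (HER2+++/HER1+); A2780 serves as a HER-independent control.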
(In general: Tetrazolium assays rely on reduction of a dye to a coloured formazan, in cell work by metabolically active cells.)

In series [4] the test system is NCI-N87. Briefly: Antiproliferative activity against human NCI-N87 cells after 72 hrs by MTT assay. It is filed as functional, cell-based. The conditions noted are these: NCI-N87, 72 h.
Series [5] is described as follows: Antiproliferative activity against mouse SAL2 cells after 72 hrs by MTT assay. As to conditions: SAL2, 72 h. It is filed as functional, cell-based.
Series [6] concerns A2780. Description: Antiproliferative activity against human A2780 cells after 72 hrs by MTT assay. It is filed as functional, cell-based. The conditions noted are these: A2780, 72 h. The gist of the method:
as §1

Series [7] is described as follows: AUC (0 to 4 hrs) in BALB/c mouse at 50 mg/kg, po. It is filed as ADME, organism-based. On the set-up: time < 4 hr, dose 50 mg/kg, route oral. The conditions noted are these: plasma.
The nature of series [8]: Cmax in BALB/c mouse at 50 mg/kg, po. It is filed as ADME, organism-based. On the set-up: dose 50 mg/kg, route oral. As to conditions: in vivo.
Series [9] has as its system Mus musculus. Description: Plasma concentration in BALB/c mouse at 50 mg/kg, po. It is filed as ADME, organism-based. On the set-up: dose 50 mg/kg, route oral. As to conditions: in vivo. In a few lines: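 Compound given orally at 50 mg/kg as a solution in PEG400/Tween80/water (40:10:50) to three Balb/C mice. Plasma sampled over 4 h after dosing; AUC(0-4h), Cmax and 4 h concentration reported.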

Series [10] in a line: Metabolic stability in mouse liver microsomes assessed per mg of protein at 10 uM after 10 mins. It is filed as ADME, Microsome. In a few lines: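 Mouse liver microsomes incubated with compound at 10 µM for 10 min; metabolic rate expressed as nmol/min/mg protein.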

The structures appear in SMILES notation.

The term IC50 denotes the concentration that gives 50% inhibition. As usually defined, the AUC(0-t) is the area under the concentration-time curve up to a stated or last time point. Read a low AUC(0-t) as less exposure. As usually defined, the Cmax is the highest concentration seen after dosing.

Chain of Receptor tyrosine-protein kinase erbB-2 (P04626 whole entry): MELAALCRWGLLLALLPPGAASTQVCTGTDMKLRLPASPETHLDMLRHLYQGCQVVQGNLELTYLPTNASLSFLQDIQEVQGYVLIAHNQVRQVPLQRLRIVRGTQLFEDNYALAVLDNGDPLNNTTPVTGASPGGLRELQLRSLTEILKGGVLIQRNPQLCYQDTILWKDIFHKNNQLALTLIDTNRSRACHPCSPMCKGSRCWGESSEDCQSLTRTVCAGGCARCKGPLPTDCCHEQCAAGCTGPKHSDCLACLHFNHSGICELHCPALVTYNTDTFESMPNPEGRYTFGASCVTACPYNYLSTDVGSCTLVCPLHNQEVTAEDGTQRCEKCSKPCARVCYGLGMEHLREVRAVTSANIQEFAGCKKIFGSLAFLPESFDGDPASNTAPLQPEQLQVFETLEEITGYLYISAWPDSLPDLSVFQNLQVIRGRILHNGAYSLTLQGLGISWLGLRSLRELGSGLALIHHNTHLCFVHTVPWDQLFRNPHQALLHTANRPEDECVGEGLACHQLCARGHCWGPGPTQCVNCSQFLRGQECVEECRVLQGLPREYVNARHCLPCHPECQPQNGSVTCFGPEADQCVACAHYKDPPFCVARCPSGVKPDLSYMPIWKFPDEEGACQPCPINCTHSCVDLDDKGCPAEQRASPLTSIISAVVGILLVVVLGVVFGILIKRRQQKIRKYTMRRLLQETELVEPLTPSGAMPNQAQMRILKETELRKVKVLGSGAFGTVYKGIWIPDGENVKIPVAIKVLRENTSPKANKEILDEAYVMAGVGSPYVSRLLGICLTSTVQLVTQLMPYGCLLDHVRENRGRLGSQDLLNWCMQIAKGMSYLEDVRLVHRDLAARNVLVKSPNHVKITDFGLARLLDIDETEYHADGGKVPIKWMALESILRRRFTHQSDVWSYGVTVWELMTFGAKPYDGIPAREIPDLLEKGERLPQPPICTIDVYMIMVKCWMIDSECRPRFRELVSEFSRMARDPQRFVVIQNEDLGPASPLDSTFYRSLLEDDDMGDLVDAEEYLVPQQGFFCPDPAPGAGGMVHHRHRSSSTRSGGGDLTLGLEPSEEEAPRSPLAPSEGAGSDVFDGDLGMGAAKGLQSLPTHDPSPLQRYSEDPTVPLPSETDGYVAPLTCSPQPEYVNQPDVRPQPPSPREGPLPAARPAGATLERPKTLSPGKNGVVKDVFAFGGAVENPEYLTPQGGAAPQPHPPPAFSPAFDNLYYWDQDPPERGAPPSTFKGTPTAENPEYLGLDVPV
Chain of Epidermal growth factor receptor (P00533 whole entry): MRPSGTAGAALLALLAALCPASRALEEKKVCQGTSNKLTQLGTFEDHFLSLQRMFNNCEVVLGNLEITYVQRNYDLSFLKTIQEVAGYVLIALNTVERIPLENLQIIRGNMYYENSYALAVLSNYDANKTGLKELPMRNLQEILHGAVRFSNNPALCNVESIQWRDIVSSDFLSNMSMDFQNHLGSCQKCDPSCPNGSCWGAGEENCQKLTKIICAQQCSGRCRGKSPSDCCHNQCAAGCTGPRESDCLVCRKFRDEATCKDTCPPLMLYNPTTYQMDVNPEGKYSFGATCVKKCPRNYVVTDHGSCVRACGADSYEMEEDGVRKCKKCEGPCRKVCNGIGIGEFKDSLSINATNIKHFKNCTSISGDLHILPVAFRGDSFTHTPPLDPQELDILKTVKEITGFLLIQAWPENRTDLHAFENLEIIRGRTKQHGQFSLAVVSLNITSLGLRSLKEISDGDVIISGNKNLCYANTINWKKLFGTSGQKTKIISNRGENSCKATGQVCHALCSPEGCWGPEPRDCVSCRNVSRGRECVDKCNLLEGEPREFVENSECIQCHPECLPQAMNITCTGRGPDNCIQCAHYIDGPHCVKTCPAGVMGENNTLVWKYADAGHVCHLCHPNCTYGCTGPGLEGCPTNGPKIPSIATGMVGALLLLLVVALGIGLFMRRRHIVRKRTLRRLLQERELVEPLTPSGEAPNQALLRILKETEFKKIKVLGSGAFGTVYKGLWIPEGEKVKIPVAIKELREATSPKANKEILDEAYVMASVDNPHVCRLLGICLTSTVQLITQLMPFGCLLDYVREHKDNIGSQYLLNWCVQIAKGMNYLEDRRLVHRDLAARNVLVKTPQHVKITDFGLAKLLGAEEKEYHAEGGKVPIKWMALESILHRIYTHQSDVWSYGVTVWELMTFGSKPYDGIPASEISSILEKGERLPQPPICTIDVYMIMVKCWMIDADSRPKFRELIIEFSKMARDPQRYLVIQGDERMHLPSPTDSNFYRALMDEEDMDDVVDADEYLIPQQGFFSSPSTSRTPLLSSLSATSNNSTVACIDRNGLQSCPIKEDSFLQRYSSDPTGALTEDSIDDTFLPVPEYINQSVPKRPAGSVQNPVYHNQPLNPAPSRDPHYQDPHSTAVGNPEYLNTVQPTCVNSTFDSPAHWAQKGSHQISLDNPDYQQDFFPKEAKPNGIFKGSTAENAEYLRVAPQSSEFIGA

Consider `CCc1c(NC(=O)OC[C@@H]2COCCN2)cn2ncnc(Nc3ccc4c(cnn4Cc4ccccc4)c3)c12`, for which the IC50 is 33 nM in [1]; 21 nM in [2]; 420 nM in [3]; 350 nM in [4]; 170 nM in series [5]; 4.51 µM in series [6]. Also, the AUC(0-t) at 4 h in series [7] is 11 µM·h. Further, the maximum concentration (Cmax) in [8] was 3500 nM. The concentration in [9] is 2600 nM. In series [10], this compound returned a Stability of 0.14 nmol/min.
Take `CCC1=C2C(Nc3ccc4c(cnn4Cc4ccccc4)c3)=NC=NC2N=C1NC(=O)OCCn1ccnc1` (centres undefined): the half-inhibitory concentration (IC50) in series [1] is 40 nM; in series [2] it was 44 nM; in series [3], 860 nM; in [4] it was 980 nM; in [5] it was 460 nM; in series [6], over 5 µM. Besides, the exposure AUC(0-t) at 4 h in series [7] came out at 36 µM·h. Also, the Cmax in series [8] worked out at 9900 nM. The concentration in series [9] is 9900 nM.
Turning to `CCC1=C2C(Nc3ccc4c(cnn4Cc4ccccc4)c3)=NC=NC2N=C1NC(=O)OCCC1CCNCC1` (centres undefined), the 50% inhibitory concentration (IC50) in series [1] came out at 44 nM; in series [2], 37 nM; in series [3], 130 nM; in series [4] it was 210 nM; in series [5] it was 490 nM. The compound also returned an AUC(0-t) at 4 h in series [7] of 0.53 µM·h. The compound further registered a peak concentration (Cmax) in series [8] of 250 nM. For the same compound, the concentration in series [9] is 110 nM.
As to `CCC1=C2C(Nc3ccc4c(cnn4Cc4ccccc4)c3)=NC=NC2N=C1NC(=O)OCCN1CCNCC1` (centres undefined), the half-maximal inhibitory concentration (IC50) was 21 nM in series [1]; 18 nM in [2]; 71 nM in [3]; 100 nM in series [4]; 250 nM in [5]. Besides, the AUC(0-t) at 4 h in series [7] is 0.62 µM·h. For the same compound, the highest concentration (Cmax) in [8] was 300 nM. The concentration in [9] came out at 300 nM. In addition, the Stability in [10] is 0.1 nmol/min.
With `CCC1=C2C(Nc3ccc4c(cnn4Cc4ccccc4)c3)=NC=NC2N=C1NC(=O)OCC1CCCNC1` (centres undefined), the IC50 in [1] was found to be 38 nM; in series [2] it was 29 nM; in series [3], 310 nM; in series [4], 320 nM; in series [5] it was 480 nM; in [6], 3.9 µM. Also, the AUC(0-t) at 4 h in series [7] turned out to be 3.6 µM·h. In series [8], this compound displayed a Cmax of 1200 nM. In addition, the concentration in series [9] worked out at 1200 nM.
`CCC1=C2C(Nc3ccc4c(cnn4Cc4cccc(F)c4)c3)=NC=NC2N=C1NC(=O)OC[C@@H]1COCCN1` (some centres undefined): the IC50 stood at 23 nM in [1]; 22 nM in [2]; 190 nM in [3]; 340 nM in series [4]; 230 nM in series [5]; 8.07 µM in series [6]. The AUC(0-t) at 4 h in [7] is 16.2 µM·h. Further, the maximum concentration (Cmax) in series [8] amounted to 5100 nM. Also, the concentration in series [9] came to 5100 nM. For the same compound, the Stability in [10] is recorded as 0.01 nmol/min.
Take `CCC1=C2C(Nc3ccc4c(cnn4Cc4ccccc4)c3)=NC=NC2N=C1NC(=O)OCC1CCNCC1` (centres undefined): the half-maximal inhibitory concentration (IC50) in series [1] stood at 30 nM; in series [2] it was 23 nM; in series [3], 90 nM; in [4] it was 170 nM; in series [5] it was 130 nM. Moreover, in [7], the AUC(0-t) at 4 h was found to be 1.3 µM·h. The compound also showed a Cmax in series [8] of 450 nM. The concentration in [9] amounted to 260 nM.
As for `CCC1=C2C(Nc3ccc4c(cnn4Cc4ccccc4)c3)=NC=NC2N=C1NC(=O)O[C@H]1CC[C@@](C)(N)CC1` (some centres undefined), the IC50 in series [1] turned out to be 19 nM; in series [2] it was 20 nM; in series [3], 130 nM; in [4], 170 nM; in series [5], 370 nM; in series [6], 5.22 µM. Also, the AUC(0-t) at 4 h in series [7] came to 1.76 µM·h. This compound also showed a Cmax in series [8] of 480 nM. For the same compound, the concentration in series [9] stood at 460 nM. This compound had a Stability in [10] of 0.02 nmol/min.
For the compound `CCC1=C2C(Nc3ccc4c(cnn4Cc4ccccc4)c3)=NC=NC2N=C1NC(=O)OCCN1CCOCC1` (centres undefined), the IC50 in [1] stood at 111 nM; in [2], 77 nM; in series [3], 550 nM; in series [4], 520 nM; in series [5] it was 500 nM. Further, the AUC(0-t) at 4 h in [7] was 29 µM·h. For the same compound, the Cmax in series [8] turned out to be 11000 nM. The compound also displayed a concentration in series [9] of 4900 nM.
As to `CCC1=C2C(Nc3ccc4c(cnn4Cc4ccccc4)c3)=NC=NC2N=C1NC(=O)OCCN1CCCCC1` (centres undefined), the half-inhibitory concentration (IC50) in [1] came to 38 nM; in series [2], 28 nM; in series [3] it was 310 nM; in [4], 390 nM; in series [5], 380 nM. Also, the exposure AUC(0-t) at 4 h in series [7] is 5.5 µM·h. This compound also gave a peak concentration (Cmax) in series [8] of 1700 nM. Also, in [9], the concentration worked out at 1300 nM. The same compound gave a Stability in series [10] of 0.27 nmol/min.
For `CCC1=C2C(Nc3ccc4c(cnn4Cc4ccccc4)c3)=NC=NC2N=C1NC(=O)OCC1CCCCN1` (centres undefined), the IC50 in [1] came out at 45 nM; in series [2], 30 nM; in series [3] it was 470 nM; in [4] it was 430 nM; in [5], 250 nM; in series [6] it was 4.75 µM. The compound further gave an AUC(0-t) at 4 h in series [7] of 7.2 µM·h. In addition, the peak level in series [8] (Cmax) was 2300 nM. The concentration in series [9] was 2300 nM.

For the origin of these results see ChEMBL document CHEMBL1154610, “Discovery and preclinical evaluation of [4-[[1-(3-fluorophenyl)methyl]-1H-indazol-5-ylamino]-5-methylpyrrolo[2,1-f][1,2,4]triazin-6-yl]carbamic acid, (3S)-3-morpholinylmethyl ester (BMS-599626), a selective and orally efficacious inhibitor of human epidermal growth factor receptor 1 and 2 kinases” (J Med Chem, 2009).
